The text below walks through data of paper PMC11069345 (Bioorganic chemistry, 2024).

Where two headings read alike, the source gives them in different places.

Data set [1] concerns the target T1, ABCB1 (P-gp) (Homo sapiens, UniProt P08183).
Data set [2] relates to HEK293 and HEK293-ABCG2 cells. The experiment in a line: Cell viability MTT assay, 72 h. The data set is classed as cell-based, human. In outline:
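Parental HEK293 and HEK293-ABCG2 cells were seeded at 1.5×10^4 cells/well, left overnight, then exposed to test compound at 0.19–100 μM for 72 h at 37 °C under 5% CO2. Medium was replaced with 0.5 mg mL−1 MTT for 4 h. Formazan was dissolved in DMSO/ethanol (1:1) and absorbance read at 570 nm.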
On the technique in general: Tetrazolium assays rely on reduction of a dye to a coloured formazan, in cell work by metabolically active cells.

The test system of the next data set is ABCG2 mRNA expression. The experiment in a line: mRNA expression levels by qPCR in HEK293-ABCG2 cells. The data set is classed as cell-based, human. As to conditions: 50 μM, 72 h. (In general: Real-time PCR tracks product formation cycle by cycle.)
Data set [3] has as its target T2, ABCG2 (Homo sapiens, UniProt Q9UNQ0).
T2 sequence (Q9UNQ0 1-655): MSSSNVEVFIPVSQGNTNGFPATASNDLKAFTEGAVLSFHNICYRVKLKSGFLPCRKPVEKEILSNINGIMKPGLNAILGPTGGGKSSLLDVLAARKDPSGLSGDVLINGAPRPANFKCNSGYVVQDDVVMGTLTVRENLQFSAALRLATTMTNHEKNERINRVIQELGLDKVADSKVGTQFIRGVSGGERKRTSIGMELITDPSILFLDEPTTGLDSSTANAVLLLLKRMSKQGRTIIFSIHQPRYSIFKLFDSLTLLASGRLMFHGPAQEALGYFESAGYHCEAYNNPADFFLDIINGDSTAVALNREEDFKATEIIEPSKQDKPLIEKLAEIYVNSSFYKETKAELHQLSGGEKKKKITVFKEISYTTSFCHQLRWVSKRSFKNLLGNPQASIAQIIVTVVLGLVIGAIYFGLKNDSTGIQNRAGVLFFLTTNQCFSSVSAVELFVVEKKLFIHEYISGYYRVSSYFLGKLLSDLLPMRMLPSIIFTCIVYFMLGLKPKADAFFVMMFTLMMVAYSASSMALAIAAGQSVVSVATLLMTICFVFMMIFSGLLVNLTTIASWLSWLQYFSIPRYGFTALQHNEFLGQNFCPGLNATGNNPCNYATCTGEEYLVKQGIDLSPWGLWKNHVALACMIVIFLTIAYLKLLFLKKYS
It counts as biochemical.

Data set [4] deals with T3, ABCC1 (MRP1) (Homo sapiens, UniProt P33527).
Data set [5] has as its target T4, ABCG2 (BCRP) (Homo sapiens, UniProt Q9UNQ0).
T4 sequence (Q9UNQ0 1-655): T2 sequence (Q9UNQ0 1-655)

For a further data set, the system named is HEK293-ABCG2 cells. The experiment in a line: Chemosensitization assay, co-treatment with SN-38, MTT, 72 h. It counts as cell-based, human. The note with it: co-treatment with SN-38 0.05 μM, 11 at saturating concentration, Ko143 at 0.5 μM.
Data set [6] deals with T4, ABCG2 (BCRP). As to conditions: for Inhibition (% ± SD) ABCG2 (BCRP) 10 μM: 10 μM compound; for Inhibition (% ± SD) ABCG2 (BCRP) 10 μM / Inhibition (% ± SD) ABCG2 (BCRP) 50 μM: mitoxantrone 5 μM, 30 min, relative to Ko143 0.5 μM (100%); for Inhibition (% ± SD) ABCG2 (BCRP) 50 μM: 50 μM compound.
Data set [7] deals with T3, ABCC1 (MRP1). The data set can be described thus: Transport inhibition assay: calcein-AM in BHK21-ABCC1 cells, flow cytometry. As to conditions: for Inhibition (% ± SD) ABCC1 (MRP1) 10 μM: 10 μM compound; for Inhibition (% ± SD) ABCC1 (MRP1) 10 μM / Inhibition (% ± SD) ABCC1 (MRP1) 50 μM: calcein-AM 0.15 μM, relative to verapamil 30 μM (100%); for Inhibition (% ± SD) ABCC1 (MRP1) 50 μM: 50 μM compound.

Data set [8] deals with T1, ABCB1 (P-gp). The experiment in a line: Transport inhibition assay: rhodamine 123 in NIH3T3-ABCB1 cells, flow cytometry. As to conditions: for Inhibition (% ± SD) ABCB1 (P-gp) 10 μM: 10 μM compound; for Inhibition (% ± SD) ABCB1 (P-gp) 10 μM / Inhibition (% ± SD) ABCB1 (P-gp) 50 μM: rhodamine 123 5 μM, relative to GF120918 0.5 μM (100%); for Inhibition (% ± SD) ABCB1 (P-gp) 50 μM: 50 μM compound.

For data set [9] the following is noted: cited from earlier work.
Data set [10] concerns the target T2, ABCG2. As to conditions: cited from earlier work.
The mark [11] stands for this setting: human, probe mitoxantrone (5 μM).

T1 sequence (P08183 whole entry): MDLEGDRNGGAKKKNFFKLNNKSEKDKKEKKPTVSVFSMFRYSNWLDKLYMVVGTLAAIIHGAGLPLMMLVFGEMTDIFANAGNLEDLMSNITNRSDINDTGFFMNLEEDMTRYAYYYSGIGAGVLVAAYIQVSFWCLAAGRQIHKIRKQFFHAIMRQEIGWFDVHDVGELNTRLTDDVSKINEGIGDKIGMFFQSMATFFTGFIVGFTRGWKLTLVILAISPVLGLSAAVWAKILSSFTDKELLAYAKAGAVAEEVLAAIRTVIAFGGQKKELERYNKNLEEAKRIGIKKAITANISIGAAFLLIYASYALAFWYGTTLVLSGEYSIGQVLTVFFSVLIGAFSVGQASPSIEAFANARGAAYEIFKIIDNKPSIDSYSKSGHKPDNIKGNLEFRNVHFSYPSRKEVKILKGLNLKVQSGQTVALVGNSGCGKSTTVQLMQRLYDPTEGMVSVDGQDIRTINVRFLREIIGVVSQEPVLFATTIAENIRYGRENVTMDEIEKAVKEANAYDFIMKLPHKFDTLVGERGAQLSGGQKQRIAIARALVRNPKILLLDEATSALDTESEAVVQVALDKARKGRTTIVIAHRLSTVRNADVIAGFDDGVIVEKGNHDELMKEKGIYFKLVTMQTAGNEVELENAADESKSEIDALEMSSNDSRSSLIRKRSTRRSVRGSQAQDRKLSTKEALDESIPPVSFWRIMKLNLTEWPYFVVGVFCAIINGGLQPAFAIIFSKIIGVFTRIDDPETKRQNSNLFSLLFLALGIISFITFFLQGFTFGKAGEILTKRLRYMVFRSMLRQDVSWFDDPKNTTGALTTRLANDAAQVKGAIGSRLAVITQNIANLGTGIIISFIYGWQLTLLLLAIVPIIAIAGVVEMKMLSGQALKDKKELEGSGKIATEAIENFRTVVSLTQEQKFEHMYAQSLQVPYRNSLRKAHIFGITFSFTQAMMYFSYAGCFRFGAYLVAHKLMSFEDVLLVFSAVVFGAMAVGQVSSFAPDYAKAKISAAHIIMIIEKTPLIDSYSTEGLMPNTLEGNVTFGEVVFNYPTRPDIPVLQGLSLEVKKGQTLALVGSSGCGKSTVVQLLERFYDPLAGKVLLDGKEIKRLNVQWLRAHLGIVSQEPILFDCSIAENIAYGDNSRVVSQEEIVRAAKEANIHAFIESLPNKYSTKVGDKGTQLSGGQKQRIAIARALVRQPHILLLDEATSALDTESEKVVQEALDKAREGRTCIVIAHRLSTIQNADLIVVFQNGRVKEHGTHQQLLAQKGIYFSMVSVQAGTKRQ
T3 sequence (P33527 whole entry): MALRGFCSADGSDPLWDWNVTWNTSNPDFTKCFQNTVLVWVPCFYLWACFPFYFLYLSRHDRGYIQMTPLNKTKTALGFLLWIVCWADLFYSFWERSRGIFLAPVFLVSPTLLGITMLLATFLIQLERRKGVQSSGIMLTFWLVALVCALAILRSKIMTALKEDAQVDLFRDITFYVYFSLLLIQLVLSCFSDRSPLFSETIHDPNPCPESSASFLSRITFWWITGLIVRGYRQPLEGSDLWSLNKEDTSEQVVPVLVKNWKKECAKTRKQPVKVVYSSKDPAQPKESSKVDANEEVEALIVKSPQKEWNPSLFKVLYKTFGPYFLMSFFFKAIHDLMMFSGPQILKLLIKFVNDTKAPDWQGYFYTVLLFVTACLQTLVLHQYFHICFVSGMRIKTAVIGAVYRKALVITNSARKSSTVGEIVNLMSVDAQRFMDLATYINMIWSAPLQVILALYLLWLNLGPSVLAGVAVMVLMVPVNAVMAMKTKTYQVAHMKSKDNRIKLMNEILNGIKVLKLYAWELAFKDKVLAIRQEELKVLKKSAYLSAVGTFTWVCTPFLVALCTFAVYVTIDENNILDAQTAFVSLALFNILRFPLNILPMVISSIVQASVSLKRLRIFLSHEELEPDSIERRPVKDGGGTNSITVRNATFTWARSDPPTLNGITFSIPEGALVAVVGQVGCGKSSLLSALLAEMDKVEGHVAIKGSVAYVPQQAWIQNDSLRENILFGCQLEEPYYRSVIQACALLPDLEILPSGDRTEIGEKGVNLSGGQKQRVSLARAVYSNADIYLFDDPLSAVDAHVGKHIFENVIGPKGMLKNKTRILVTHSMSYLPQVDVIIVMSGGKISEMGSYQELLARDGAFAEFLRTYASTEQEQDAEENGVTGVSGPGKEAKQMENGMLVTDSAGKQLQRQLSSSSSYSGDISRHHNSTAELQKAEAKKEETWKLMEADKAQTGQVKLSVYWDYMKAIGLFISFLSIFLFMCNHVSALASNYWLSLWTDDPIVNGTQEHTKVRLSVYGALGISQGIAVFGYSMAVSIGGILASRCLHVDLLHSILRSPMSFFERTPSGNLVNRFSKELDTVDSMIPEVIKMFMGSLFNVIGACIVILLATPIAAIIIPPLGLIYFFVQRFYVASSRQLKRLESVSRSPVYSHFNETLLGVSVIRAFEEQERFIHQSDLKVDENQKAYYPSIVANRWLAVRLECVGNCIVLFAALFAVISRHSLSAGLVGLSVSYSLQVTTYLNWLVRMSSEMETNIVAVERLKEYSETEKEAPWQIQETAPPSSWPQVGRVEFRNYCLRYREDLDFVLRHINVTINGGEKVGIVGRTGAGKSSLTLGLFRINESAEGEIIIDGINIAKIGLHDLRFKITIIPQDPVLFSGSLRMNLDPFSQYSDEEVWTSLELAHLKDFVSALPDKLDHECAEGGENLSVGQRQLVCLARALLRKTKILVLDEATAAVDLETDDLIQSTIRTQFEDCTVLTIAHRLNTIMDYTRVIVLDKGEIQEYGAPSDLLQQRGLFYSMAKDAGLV

The IC50 is the concentration at which inhibition is half-maximal. Turning to `C=CCc1ccc(O)c(-c2cc(CC=C)ccc2OC)c1` [Compound 11], on ABCB1 (P-gp) [1], the “Inhibition (% ± SD) ABCB1 (P-gp) 10 μM” value is −0.7 ± 1.2% and the “Inhibition (% ± SD) ABCB1 (P-gp) 50 μM” value turned out to be 2.8 ± 3.8%. The “Concentration with cytotoxic effect” value in [2] (0.19 – 100 μM tested, HEK293 and HEK293-ABCG2) was over 100 µM. Also, the “IG50 (concentration that reduces 50% of the cell viability)” value in data set [2] (estimated) was over 100 µM. Besides, the “Effect on mRNA ABCG2 expression levels” value in the data set on ABCG2 mRNA expression is on record as “did not significantly affect the transcriptional levels of ABCG2”. The “Stimulation of ABCG2 ATPase activity” value at ABCG2 [3] is ~ 60%. The “Inhibition of ABCG2 ATPase activity” value on ABCG2 [3] (50 µM) was ~ 30%. Besides, on ABCC1 (MRP1) [4], the “Inhibition (% ± SD) ABCC1 (MRP1) 10 μM” value was 4.9 ± 7.0% and the “Inhibition (% ± SD) ABCC1 (MRP1) 50 μM” value came out at 11.5 ± 5.8%. Further, at ABCG2 (BCRP) [5], the “Extent of ABCG2 inhibition (partial or complete inhibitor)” value was “complete ABCG2 inhibitor”; the midpoint of inhibition, the IC50, lay at 9.5 µM; the “Inhibition (% ± SD) ABCG2 (BCRP) 10 μM” value is 62.0 ± 11.9%; the “Type of inhibition (Lineweaver-Burk plot)” value was “mixed type of inhibition”. Moreover, in the data set on HEK293-ABCG2 cells, the “Reversion of ABCG2-mediated resistance to SN-38 (cell viability)” value is “completely revert the MDR phenotype mediated by ABCG2”.
For `C=CCc1ccc(OC)c(-c2cc(CC=C)ccc2OC)c1` [Compound 12], at ABCB1 (P-gp) [1], the “Inhibition (% ± SD) ABCB1 (P-gp) 10 μM” value was −1.1 ± 1.5% and the “Inhibition (% ± SD) ABCB1 (P-gp) 50 μM” value is reported as −0.5 ± 2.1%. Further, on ABCC1 (MRP1) [4], the “Inhibition (% ± SD) ABCC1 (MRP1) 10 μM” value was found to be 2.6 ± 1.8% and the “Inhibition (% ± SD) ABCC1 (MRP1) 50 μM” value is 9.1 ± 3.3%. For the same compound, at ABCG2 (BCRP) [5], the “Inhibition (% ± SD) ABCG2 (BCRP) 10 μM” value is 5.9 ± 10.9% and the “Inhibition (% ± SD) ABCG2 (BCRP) 50 μM” value was 32.8 ± 5.5%.
Usually inhibition stands for the change of the read-out against control, counted positive when it falls. On to `C=CCc1ccc(OC)c(-c2cc(CC=C)cc(O)c2O)c1` [Compound 13, 5,5’-diallyl-2’-methoxy-[1,1’-biphenyl]-2,3-diol], for which the inhibition at 30 min, 10 μM on ABCG2 (BCRP) [6] (setting [11]) was 4 ± 4.4%; on ABCC1 (MRP1) [7] (probe calcein-AM (0.15 μM)), 2.9 ± 4.3%; on ABCB1 (P-gp) [8] (probe rhodamine 123 (5 μM)), 1.1 ± 4.6%. Also, the inhibition at 30 min, 50 μM against ABCG2 (BCRP) [6] (setting [11]) was 19.5 ± 4.4%; on ABCC1 (MRP1) [7] (probe calcein-AM (0.15 μM)) it was 4.7 ± 6.4%; against ABCB1 (P-gp) [8] (probe rhodamine 123 (5 μM)), -1.2 ± 1.8%.
Consider `CCCc1ccc(O)c(-c2cc(CCC)ccc2O)c1` [Compound 14], for which, at ABCG2 (BCRP) [6], the “Inhibition (% ± SD) ABCG2 (BCRP) 10 μM” value stood at 1.8 ± 1.7% and the “Inhibition (% ± SD) ABCG2 (BCRP) 50 μM” value amounted to 19.5 ± 4.5%. Further, on ABCC1 (MRP1) [7], the “Inhibition (% ± SD) ABCC1 (MRP1) 10 μM” value is 5.6 ± 5.5% and the “Inhibition (% ± SD) ABCC1 (MRP1) 50 μM” value is 16.0 ± 10.7%. Further, on ABCB1 (P-gp) [8], the “Inhibition (% ± SD) ABCB1 (P-gp) 10 μM” value was 0.5 ± 0.9% and the “Inhibition (% ± SD) ABCB1 (P-gp) 50 μM” value was −6.4 ± 0.3%.
`CCCc1ccc(O)c(-c2cc(CCC)ccc2OC)c1` [Compound 15]: on ABCG2 (BCRP) [6], the “Inhibition (% ± SD) ABCG2 (BCRP) 10 μM” value amounted to 1.1 ± 5.4% and the “Inhibition (% ± SD) ABCG2 (BCRP) 50 μM” value is 20.4 ± 1.7%. Besides, on ABCC1 (MRP1) [7], the “Inhibition (% ± SD) ABCC1 (MRP1) 10 μM” value is reported as 4.3 ± 3.9% and the “Inhibition (% ± SD) ABCC1 (MRP1) 50 μM” value is on record as 5.8 ± 4.1%. For the same compound, at ABCB1 (P-gp) [8], the “Inhibition (% ± SD) ABCB1 (P-gp) 10 μM” value is 0.2 ± 0.8% and the “Inhibition (% ± SD) ABCB1 (P-gp) 50 μM” value stood at 2.0 ± 1.9%.
As to `COc1ccc2c3c([nH]c2c1)[C@H](CC(C)C)N1C(=O)[C@H](CCC(=O)OC(C)(C)C)NC(=O)[C@@H]1C3` [Ko143, reference compound], in [9], the “IG50 (cytotoxicity)” value is 18 to 34 µM. Also, the “Reversion of ABCG2-mediated resistance to SN-38 (cell viability)” value with HEK293-ABCG2 cells is on record as “same percentage of cell viability as the observed for HEK293 cells exposed to SN-38 alone”.
As to `C=CCc1ccc(O)c(-c2ccc(O)c(CC=C)c2)c1` [honokiol], the “Transport by ABCG2 (substrate)” value on ABCG2 [10] is on record as “substrates of ABCG2”.
For the compound `C=CCc1ccc(O)c(-c2cc(CC=C)ccc2O)c1` [magnolol], at ABCG2 [10], the “Transport by ABCG2 (substrate)” value is recorded as “substrates of ABCG2”.
